Experiments:
[1] = system: bone-marrow-derived dendritic cells (BMDCs); assay: Cytokine production in R848-stimulated BMDCs; type: cell-based, mouse; conditions: for IL-10 upregulation in Ccnc Δ/Δ BMDCs: BMDCs lacking cyclin C; for IL-10 upregulation in Ccnc Δ/Δ BMDCs / IL-10 upregulation in Ccnc f/f BMDCs: R848; for IL-10 production: BMDCs, R848 stimulation; for IL-10 upregulation in Ccnc f/f BMDCs: control BMDCs
Procedure, shortened: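 BMDCs from C57BL/6 bone marrow, pretreated 24 h with test compound or DMSO (0.5%), then given R848 (2 μg/mL) or zymosan A (4 μg/mL) for 18 h; some sets co-treated with T-5224 (100 μM). Cyclin C-deleted cells came from Ccnc f/f × Mx1-Cre mice given poly(I:C) 2.5 μg g−1 i.p. every other day for 3 d, with bone marrow taken 10 d later and deletion confirmed by PCR. Clarified medium assayed by cytometric bead array. n = 3–4 biological replicates; EC50 by 4-parameter regression.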

[2] = system: human, monocyte-derived DCs; assay: IL-10 production in R848-stimulated human DCs; type: cell-based; conditions: human DCs from two independent donors, R848 stimulation
Procedure, shortened: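 CD14+ monocytes enriched from healthy-donor buffy coats and cultured to DCs. On day 7, cells scraped and plated at 30,000/well, treated with a concentration series of test compound or DMSO (0.5%), then stimulated 18 h with R848 (2 μg/mL). Medium stored at −80 °C before IL-10 detection. n = 3 biological replicates per donor; two independent experiments.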

c-Jun = c-Jun phosphorylation in R848-activated BMDCs; type: cell-based, mouse; conditions: dCA pretreatment (100 nM; 18 h)
Procedure, shortened: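 BMDCs pretreated with test compound, then activated with R848 for a time course. Lysates (10–20 μg protein) separated by SDS–PAGE, transferred to PVDF and immunoblotted for phospho-c-Jun Ser243 (1/1000) with chemiluminescent detection. Two independent experiments.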

[3] = molecular target: T1, recombinant cyclin C–CDK8 (Homo sapiens, UniProt P49336); assay: CDK8–c-Jun in vitro kinase reaction; type: biochemical; conditions: in vitro kinase reaction with recombinant c-Jun
Procedure, shortened: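 60 ng recombinant cyclin C–CDK8 and 60 ng recombinant human c-Jun pre-incubated 15 min with a dilution series of test compound. Reaction started with 20 μM ATP and run 30 min at 30 °C in 60 mM HEPES pH 7.5, 3 mM MgCl2, 3 mM MnCl2, 1.2 mM DTT, then EDTA-quenched. Read by SDS–PAGE and immunoblot for phospho-c-Jun Ser243; two independent experiments.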

STAT1–STAT2 = assay: TF-seq pathway reporter assay in BMDMs, STAT1–STAT2; type: cell-based, mouse; conditions: ~2 h after stimulation
NF-κB = assay: TF-seq pathway reporter assay in BMDMs, NF-κB; type: cell-based, mouse; conditions: all stimuli tested
Procedure, shortened: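 Bone-marrow macrophages grown in DMEM with 30% FBS and 10% L929-conditioned medium, transduced on day 4 with a pooled lentiviral sequencing-based reporter library, then frozen and thawed. Cells plated at 100,000/well and pretreated 24 h at 37 °C with test compound (0.1 or 5 μM) or DMSO (0.5%). Stimulated up to 3 h with a ten-ligand panel or Sendai virus (MOI 10). Reporter transcripts counted as unique tagged molecules by sequencing.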

Il10 mRNA = Il10 mRNA levels after R848 stimulation; type: cell-based, mouse; conditions: pretreatment, then R848 / microbial stimulation
[4] = system: bone-marrow-derived dendritic cells (BMDCs); assay: IL-10 release, cytokines and viability in zymosan A-stimulated BMDCs; type: cell-based, mouse
[5] = system: mouse bone-marrow-derived macrophages (BMDMs); assay: IL-10 production in activated BMDMs; type: cell-based; conditions: BMDMs activated with zymosan A or R848
Procedure, shortened: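 Bone-marrow macrophages from C57BL/6 mice, treated 24 h with test compound or DMSO (0.5%), then stimulated 18 h with R848 (2 μg/mL) or zymosan A (4 μg/mL). IL-10 measured in culture medium.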

[6] = molecular target: human cyclin C–CDK8 complex (Homo sapiens, UniProt P49336); assay: Cyclin C-CDK8 LanthaScreen binding assay; conditions: read-out: binding to cyclin C–CDK8, half-maximal inhibitory concentration (IC50)
Procedure, shortened: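 Human cyclin C–CDK8 complex in a LanthaScreen binding format. Binding expressed as percent displacement of a dye-labelled probe from the CDK8 kinase domain.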

[7] = molecular target: T1, recombinant cyclin C–CDK8; assay: CDK8 radiometric filter-binding kinase activity assay; type: biochemical; conditions: read-out: inhibition of kinase activity of cyclin C–CDK8, IC50
Procedure, shortened: (§1)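 Purified recombinant cyclin C–CDK8 or cyclin C–CDK19 incubated with a dilution series of test compound. Activity measured by radiometric filter binding as [γ-32P] transfer from ATP to recombinant RBER-IRStide substrate, relative to DMSO (1%) control. IC50 estimated by 4-parameter nonlinear regression.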

[8] = molecular target: recombinant cyclin C–CDK19 (Homo sapiens, UniProt Q9BWU1); assay: CDK19 radiometric filter-binding kinase activity assay; type: biochemical; conditions: read-out: inhibition of kinase activity of cyclin C–CDK19, IC50
Procedure, shortened: as §1

STAT1 = STAT1 phosphorylation in IFNγ-stimulated BMDCs; type: cell-based, mouse; conditions: BMDCs pre-incubated with compound
Procedure, shortened: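 BMDCs pre-incubated with test compound, then stimulated with recombinant murine IFNγ. Cells lysed in Tris pH 7.4 buffer with phosphatase and protease inhibitors, 1% Triton X-100 and 0.2% SDS; lysate clarified at 14,000 × g. 10–20 μg protein run on SDS–PAGE and blotted to PVDF. Probed for total STAT1 and p-STAT1 Tyr701 (1/1,000), β-actin; chemiluminescent detection.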

PI3KC2A = PI3KC2A (Homo sapiens, UniProt O00443); assay: Kinase profiling, PI3KC2A; type: binding; conditions: both kinase profiling formats
Procedure, shortened: (§2)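 Test compound screened at 1 μM against 414 kinases (LanthaScreen Eu binding, Adapta or Z-LYTE), scored as percent probe displacement or residual activity versus DMSO (0.5%). Also screened at 10 μM against 395 kinases by KINOMEscan active-site competitive binding, scored as percent displacement of a catalytic-site probe versus DMSO (0.5%).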

PI3KCG = PI3KCG (Homo sapiens, UniProt P48736); assay: Kinase profiling, PI3KCG; type: binding; conditions: both kinase profiling formats
Procedure, shortened: as §2

T1 sequence (P49336 whole entry): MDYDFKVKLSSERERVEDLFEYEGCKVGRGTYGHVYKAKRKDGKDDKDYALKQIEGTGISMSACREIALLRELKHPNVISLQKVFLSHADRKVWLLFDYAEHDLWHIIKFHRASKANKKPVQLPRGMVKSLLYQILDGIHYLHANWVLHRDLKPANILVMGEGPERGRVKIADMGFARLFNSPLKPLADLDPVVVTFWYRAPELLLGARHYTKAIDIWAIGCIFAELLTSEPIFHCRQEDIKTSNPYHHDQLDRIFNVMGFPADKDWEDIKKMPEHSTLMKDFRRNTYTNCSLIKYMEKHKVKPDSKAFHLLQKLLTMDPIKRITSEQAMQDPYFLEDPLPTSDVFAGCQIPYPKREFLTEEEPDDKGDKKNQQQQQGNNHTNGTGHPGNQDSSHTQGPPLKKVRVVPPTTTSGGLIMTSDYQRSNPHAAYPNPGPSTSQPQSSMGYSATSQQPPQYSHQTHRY
T1 sequence (P24863 whole entry partner): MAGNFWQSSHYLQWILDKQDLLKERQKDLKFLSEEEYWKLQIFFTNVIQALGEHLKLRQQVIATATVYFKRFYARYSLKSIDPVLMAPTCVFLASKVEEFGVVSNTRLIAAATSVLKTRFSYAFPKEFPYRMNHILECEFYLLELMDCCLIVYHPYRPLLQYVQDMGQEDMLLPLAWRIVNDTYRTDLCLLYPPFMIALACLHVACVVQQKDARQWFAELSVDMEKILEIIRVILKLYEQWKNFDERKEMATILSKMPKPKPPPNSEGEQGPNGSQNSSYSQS
Sequence of PI3KC2A (O00443 whole entry): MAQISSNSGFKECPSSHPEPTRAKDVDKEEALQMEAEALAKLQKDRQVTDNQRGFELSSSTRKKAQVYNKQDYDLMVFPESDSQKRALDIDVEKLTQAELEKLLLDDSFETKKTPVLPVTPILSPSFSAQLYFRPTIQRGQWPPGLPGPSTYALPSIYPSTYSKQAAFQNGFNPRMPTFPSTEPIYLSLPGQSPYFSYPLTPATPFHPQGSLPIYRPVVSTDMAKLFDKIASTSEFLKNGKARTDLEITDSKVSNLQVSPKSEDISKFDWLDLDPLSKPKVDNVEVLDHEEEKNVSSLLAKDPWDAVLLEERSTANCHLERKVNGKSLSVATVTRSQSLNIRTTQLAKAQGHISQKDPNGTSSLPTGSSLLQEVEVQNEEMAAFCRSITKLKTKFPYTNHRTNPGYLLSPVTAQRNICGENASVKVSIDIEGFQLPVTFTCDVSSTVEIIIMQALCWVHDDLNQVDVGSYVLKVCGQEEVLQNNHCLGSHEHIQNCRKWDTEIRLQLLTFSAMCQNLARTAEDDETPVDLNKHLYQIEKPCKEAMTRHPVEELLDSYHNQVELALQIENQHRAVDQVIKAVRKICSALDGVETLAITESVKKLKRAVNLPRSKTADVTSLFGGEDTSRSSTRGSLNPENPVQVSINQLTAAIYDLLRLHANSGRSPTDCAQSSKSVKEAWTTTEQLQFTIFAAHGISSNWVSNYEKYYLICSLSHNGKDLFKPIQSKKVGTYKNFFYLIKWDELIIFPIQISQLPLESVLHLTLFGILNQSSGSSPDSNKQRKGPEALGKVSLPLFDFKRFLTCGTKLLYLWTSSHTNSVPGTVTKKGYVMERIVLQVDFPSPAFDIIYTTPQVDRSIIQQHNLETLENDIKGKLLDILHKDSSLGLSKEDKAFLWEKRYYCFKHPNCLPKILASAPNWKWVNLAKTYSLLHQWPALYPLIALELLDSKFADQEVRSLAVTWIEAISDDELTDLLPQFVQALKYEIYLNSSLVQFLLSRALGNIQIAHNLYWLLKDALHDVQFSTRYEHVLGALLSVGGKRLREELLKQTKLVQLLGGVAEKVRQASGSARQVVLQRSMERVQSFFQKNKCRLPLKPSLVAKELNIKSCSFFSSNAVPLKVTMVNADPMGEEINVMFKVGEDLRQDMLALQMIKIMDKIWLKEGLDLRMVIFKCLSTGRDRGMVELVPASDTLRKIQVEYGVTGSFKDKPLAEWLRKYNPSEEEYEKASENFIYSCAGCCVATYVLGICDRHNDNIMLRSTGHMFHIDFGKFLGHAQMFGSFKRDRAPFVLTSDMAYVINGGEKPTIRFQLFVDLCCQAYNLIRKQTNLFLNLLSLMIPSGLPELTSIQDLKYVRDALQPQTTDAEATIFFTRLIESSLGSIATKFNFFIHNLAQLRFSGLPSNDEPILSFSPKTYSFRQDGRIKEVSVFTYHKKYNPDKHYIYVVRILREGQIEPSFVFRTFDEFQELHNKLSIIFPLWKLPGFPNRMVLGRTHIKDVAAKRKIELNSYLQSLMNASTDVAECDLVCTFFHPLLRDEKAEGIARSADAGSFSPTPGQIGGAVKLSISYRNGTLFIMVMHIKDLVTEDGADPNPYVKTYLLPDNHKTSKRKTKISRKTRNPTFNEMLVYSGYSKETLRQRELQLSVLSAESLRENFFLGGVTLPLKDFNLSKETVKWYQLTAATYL
Sequence of human cyclin C–CDK8 complex (P49336 whole entry, the tested form may be a part): as the sequence (P49336 whole entry) above
Sequence of human cyclin C–CDK8 complex (P24863 whole entry partner, the tested form may be a part): as the sequence (P24863 whole entry partner) above
Sequence of recombinant cyclin C–CDK19 (Q9BWU1 whole entry): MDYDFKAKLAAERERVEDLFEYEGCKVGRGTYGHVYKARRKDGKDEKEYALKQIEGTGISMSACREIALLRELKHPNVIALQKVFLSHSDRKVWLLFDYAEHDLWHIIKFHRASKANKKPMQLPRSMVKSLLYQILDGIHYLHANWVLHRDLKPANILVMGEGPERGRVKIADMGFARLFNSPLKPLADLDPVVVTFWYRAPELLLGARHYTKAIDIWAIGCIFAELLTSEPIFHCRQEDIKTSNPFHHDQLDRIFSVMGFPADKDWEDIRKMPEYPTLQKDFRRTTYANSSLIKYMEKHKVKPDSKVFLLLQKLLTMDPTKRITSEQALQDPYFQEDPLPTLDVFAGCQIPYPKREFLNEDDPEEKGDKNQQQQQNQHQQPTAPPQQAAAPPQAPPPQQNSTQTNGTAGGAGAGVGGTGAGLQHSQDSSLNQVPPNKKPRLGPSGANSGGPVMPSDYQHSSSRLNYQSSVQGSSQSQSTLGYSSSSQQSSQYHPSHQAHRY
Sequence of recombinant cyclin C–CDK19 (P24863 whole entry partner): as the sequence (P24863 whole entry partner) above
Sequence of PI3KCG (P48736 whole entry): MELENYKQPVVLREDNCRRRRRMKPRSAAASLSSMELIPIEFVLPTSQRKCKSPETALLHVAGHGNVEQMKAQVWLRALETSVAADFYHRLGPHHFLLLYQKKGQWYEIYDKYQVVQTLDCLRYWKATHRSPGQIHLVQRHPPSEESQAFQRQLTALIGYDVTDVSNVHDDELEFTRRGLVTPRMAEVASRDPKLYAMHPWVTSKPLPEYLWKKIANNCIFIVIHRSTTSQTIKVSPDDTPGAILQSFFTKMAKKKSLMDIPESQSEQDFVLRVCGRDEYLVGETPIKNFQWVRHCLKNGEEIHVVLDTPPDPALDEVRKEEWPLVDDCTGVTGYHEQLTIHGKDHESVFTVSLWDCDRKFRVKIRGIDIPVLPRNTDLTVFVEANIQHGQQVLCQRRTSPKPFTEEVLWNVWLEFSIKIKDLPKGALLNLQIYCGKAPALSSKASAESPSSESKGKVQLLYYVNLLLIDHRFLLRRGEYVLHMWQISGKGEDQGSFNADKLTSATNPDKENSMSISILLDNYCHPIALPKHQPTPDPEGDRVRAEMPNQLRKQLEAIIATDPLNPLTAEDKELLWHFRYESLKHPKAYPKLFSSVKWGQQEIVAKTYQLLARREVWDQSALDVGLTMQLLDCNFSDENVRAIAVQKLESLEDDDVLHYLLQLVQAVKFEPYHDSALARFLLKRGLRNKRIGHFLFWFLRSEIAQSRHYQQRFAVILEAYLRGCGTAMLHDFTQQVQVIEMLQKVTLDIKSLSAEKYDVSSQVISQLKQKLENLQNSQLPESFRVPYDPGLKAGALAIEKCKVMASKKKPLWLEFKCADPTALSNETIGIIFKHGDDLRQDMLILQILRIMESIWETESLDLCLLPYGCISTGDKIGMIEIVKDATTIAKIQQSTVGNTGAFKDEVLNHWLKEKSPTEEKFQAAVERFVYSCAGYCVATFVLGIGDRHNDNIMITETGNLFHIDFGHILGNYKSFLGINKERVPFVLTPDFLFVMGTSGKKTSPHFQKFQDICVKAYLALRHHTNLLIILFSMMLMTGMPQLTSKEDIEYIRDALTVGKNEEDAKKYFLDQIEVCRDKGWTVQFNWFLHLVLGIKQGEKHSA

Compound	IL-10 upregulation in Ccnc Δ/Δ BMDCs [1]	IL-10 production [1]	IL-10 upregulation in Ccnc f/f BMDCs [1]	IL-10 production [2]	STAT1–STAT2 reporter activity (STAT1–STAT2)	NF-κB reporter activation (NF-κB)	Il10 mRNA levels (Il10 mRNA)	also measured
CN(C)[C@H]1C[C@@]23CC[C@@]4(O2)C(=CC[C@]2(C)C(c5ccc6ccncc6c5)=CC[C@H]24)C=C3[C@@H](O)[C@@H]1O [dCA, Δ^16-cortistatin A]	failed to upregulate IL-10	recapitulated the IL-10 potentiating activity of BRD6989	remained intact	recapitulated the IL-10 potentiating activity of BRD6989	suppressed induction of STAT1–STAT2 activity	suppressed NF-κB activation	–	activating phosphorylation of c-Jun on Ser63 (c-Jun): only moderately delayed; phosphorylation of c-Jun Ser243 (c-Jun): dramatically reduced phosphorylation; c-Jun Ser243 phosphorylation by recombinant cyclin C–CDK8 [3]: concentration-dependent suppression
Cn1ncc2cc(-c3cnc(N)c(Cl)c3N3CCC4(CCNC4=O)CC3)ccc21 [CCT251921]	–	recapitulated the IL-10 potentiating activity of BRD6989	–	recapitulated the IL-10 potentiating activity of BRD6989	–	–	–	–
CN(C)C/C=C/C(=O)Nc1ccc(C(=O)Nc2cccc(Nc3ncc(Cl)c(-c4c[nH]c5ccccc45)n3)c2)cc1 [THZ-1]	–	not enhanced	–	–	–	–	–	–
COc1ccc(N(C(=O)Nc2c(C)cccc2C)c2cc(Nc3ccc(N4CCN(C)CC4)cc3)ncn2)c(OC)c1 [HG-9-91-01, reference compound]	–	–	–	–	–	–	elevated Il10 mRNA during the first 2 h	–
CC1CCc2nc(N)c(C#N)c(-c3cccnc3)c2C1 (stereo not drawn) [BRD6989]	failed to upregulate IL-10	greater fold-increase in IL-10 production	remained intact	upregulated IL-10	suppressed induction of STAT1–STAT2 activity	suppressed NF-κB activation	sustained increase beginning at 4 h and extending to 24 h	cell viability ([4]; 48 h pretreatment, zymosan A 18 h): modestly reducing cell viability; production of IL-1β ([4]; zymosan A): largely unchanged; production of IL-12p40 ([4]; zymosan A): largely unchanged; production of TNFα ([4]; zymosan A): largely unchanged; zymosan A–induced release of IL-6 ([4]; zymosan A): suppressed; IL-10 production [5]: increased IL-10 production; IC50 [6]: ~200 nM; IC50 [7]: ~500 nM; IC50 [8]: > 30000 nM; IFNγ-induced phosphorylation of STAT1 at Ser727 (STAT1): inhibited; JAK-mediated phosphorylation of STAT1 Tyr701 (STAT1): did not affect; kinase profiling hit, PI3KC2A (PI3KC2A): secondary targets; kinase profiling hit, PI3KCG (PI3KCG): secondary targets

— publication PMC5693369 (Nature chemical biology, 2017)
